Data as given in ChEMBL document CHEMBL3588850, “Multivalent Amino Sugars to Recognize Different TAR RNA Conformations” (Medchemcomm, 2014).
Active and inactive are the calls of the source. The calls are words filed in the database; no cut-off is given here.

Legend:
Nucleic Acid [1] = experiment: Induction of conformational changes in wild type HIV1 TAR RNA assessed as changes in 210 to 220 nm region using 1 molar equivalents of compound at pH 6.8 by CD spectroscopy; assay type: nucleic-acid assay; conditions: Human immunodeficiency virus 1
Nucleic Acid [2] = experiment: Induction of conformational changes in wild type HIV1 TAR RNA assessed as increase in intensity in 265 nm region using 1 molar equivalents of compound at pH 6.8 by CD spectroscopy; assay type: nucleic-acid assay; conditions: Human immunodeficiency virus 1
Nucleic Acid [3] = experiment: Induction of conformational changes in HIV1 TAR RNA bulgeless mutant assessed as induction of red shift in CD spectra region using 1 molar equivalents of compound at pH 6.8 by CD spectroscopy; assay type: nucleic-acid assay; conditions: Human immunodeficiency virus 1
How it was run: (§1)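 Spectra recorded before and after adding 1 molar equivalent ligand (≤1% v/v, in buffer). Scan 325–200 nm at 500 nm/min, 1 nm bandwidth, 1 cm cuvette, 20 °C. Each spectrum is the average of 10 scans; ΔCD plotted.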

Nucleic Acid [4] = experiment: Induction of conformational changes in HIV1 TAR RNA tetraloop mutant assessed as induction of red shift in CD spectra region using 1 molar equivalents of compound at pH 6.8 by CD spectroscopy; assay type: nucleic-acid assay; conditions: Human immunodeficiency virus 1; how it was run: as §1
Nucleic Acid [5] = experiment: Induction of conformational changes in HIV1 TAR RNA bulgeless tetraloop mutant assessed as induction of red shift in CD spectra region using 1 molar equivalents of compound at pH 6.8 by CD spectroscopy; assay type: nucleic-acid assay; conditions: Human immunodeficiency virus 1; how it was run: as §1
Nucleic Acid [6] = experiment: Induction of conformational changes in HIV1 TAR RNA U3 bulge mutant assessed as induction of red shift in CD spectra region using 1 molar equivalents of compound at pH 6.8 by CD spectroscopy; assay type: nucleic-acid assay; conditions: Human immunodeficiency virus 1; how it was run: as §1
Nucleic Acid [7] = experiment: Induction of conformational changes in HIV1 TAR RNA bulgeless mutant assessed as changes in 260 to 270 nm region using 1 molar equivalents of compound at pH 6.8 by CD spectroscopy; assay type: nucleic-acid assay; conditions: Human immunodeficiency virus 1; how it was run: as §1
Nucleic Acid [8] = experiment: Induction of conformational changes in HIV1 TAR RNA tetraloop mutant assessed as changes in 260 to 270 nm region using 1 molar equivalents of compound at pH 6.8 by CD spectroscopy; assay type: nucleic-acid assay; conditions: Human immunodeficiency virus 1; how it was run: as §1
Nucleic Acid [9] = experiment: Induction of conformational changes in HIV1 TAR RNA bulgeless tetraloop mutant assessed as changes in 260 to 270 nm region using 1 molar equivalents of compound at pH 6.8 by CD spectroscopy; assay type: nucleic-acid assay; conditions: Human immunodeficiency virus 1; how it was run: as §1
Nucleic Acid [10] = experiment: Induction of conformational changes in HIV1 TAR RNA U3 bulge mutant aassessed as changes in 260 to 270 nm region using 1 molar equivalents of compound at pH 6.8 by CD spectroscopy; assay type: nucleic-acid assay; conditions: Human immunodeficiency virus 1; how it was run: as §1
Nucleic Acid [11] = experiment: Induction of conformational changes in HIV1 TAR RNA bulgeless mutant assessed as changes in 210 to 220 nm region using 1 molar equivalents of compound at pH 6.8 by CD spectroscopy; assay type: nucleic-acid assay; conditions: Human immunodeficiency virus 1; how it was run: as §1
Nucleic Acid [12] = experiment: Induction of conformational changes in HIV1 TAR RNA tetraloop mutant assessed as changes in 210 to 220 nm region using 1 molar equivalents of compound at pH 6.8 by CD spectroscopy; assay type: nucleic-acid assay; conditions: Human immunodeficiency virus 1; how it was run: as §1
Nucleic Acid [13] = experiment: Induction of conformational changes in HIV1 TAR RNA bulgeless tetraloop mutant assessed as changes in 210 to 220 nm region using 1 molar equivalents of compound at pH 6.8 by CD spectroscopy; assay type: nucleic-acid assay; conditions: Human immunodeficiency virus 1; how it was run: as §1
Nucleic Acid [14] = experiment: Induction of conformational changes in HIV1 TAR RNA U3 bulge mutant aassessed as changes in 210 to 220 nm region using 1 molar equivalents of compound at pH 6.8 by CD spectroscopy; assay type: nucleic-acid assay; conditions: Human immunodeficiency virus 1; how it was run: as §1
[15] = test system: Human immunodeficiency virus 1; experiment: Induction of thermal stability changes in wild type HIV1 TAR RNA assessed as change in melting temperature using 1 molar equivalents of compound pre-incubated for 4 hrs at pH 6.8 at 4 degC before test by UV thermal denaturation assay
[16] = test system: Human immunodeficiency virus 1; experiment: Induction of thermal stability changes in HIV1 TAR RNA U3 bulge mutant assessed as change in melting temperature using 1 molar equivalents of compound pre-incubated for 4 hrs at pH 6.8 at 4 degC before test by UV thermal denaturation assay
How it was run: (§2)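 TAR RNA mutants at 1 μM/strand mixed with 1 or 2 molar equivalents of ligand in 100 mM KCl, 10 mM SC, 0.5 mM EDTA, pH 6.8, then held 4 h at 4 °C. Absorbance at 260 nm in 1 cm cuvettes, 15–100 °C, heating 0.3 °C/min. Tm taken from first-derivative plots and compared with the no-ligand sample.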

[17] = test system: Human immunodeficiency virus 1; experiment: Induction of thermal stability changes in HIV1 TAR RNA tetraloop mutant assessed as change in melting temperature using 1 molar equivalents of compound pre-incubated for 4 hrs at pH 6.8 at 4 degC before test by UV thermal denaturation assay; how it was run: as §2
[18] = test system: Human immunodeficiency virus 1; experiment: Induction of thermal stability changes in HIV1 TAR RNA bulgeless mutant assessed as change in melting temperature using 1 molar equivalents of compound pre-incubated for 4 hrs at pH 6.8 at 4 degC before test by UV thermal denaturation assay; how it was run: as §2
[19] = test system: Human immunodeficiency virus 1; experiment: Induction of thermal stability changes in HIV1 TAR RNA bulgeless tetraloop mutant assessed as change in melting temperature using 1 molar equivalents of compound pre-incubated for 4 hrs at pH 6.8 at 4 degC before test by UV thermal denaturation assay; how it was run: as §2
Nucleic Acid [20] = experiment: Binding affinity to wild type HIV1 TAR RNA at pH 6.8 by ethidium bromide displacement assay; assay type: nucleic-acid assay, Human immunodeficiency virus 1
How it was run: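 TAR RNA (200 nM/strand) and EtBr (5 μM) in 100 mM KCl, 10 mM SC, 0.5 mM EDTA, pH 6.8, titrated with ligand aliquots (at most 4% v/v). Fluorescence excited at 545 nm and read at 610 nm. IC50 is the ligand concentration that displaces 50% of EtBr, taken from a sigmoidal fit of fraction displaced versus log ligand concentration.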

Nucleic Acid [21] = experiment: Binding affinity to HIV1 TAR RNA tetraloop mutant at pH 6.8 by ethidium bromide displacement assay; assay type: nucleic-acid assay, Human immunodeficiency virus 1
How it was run: (§3)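 Synthetic 2′-ACE-protected TAR RNA, deprotected, heated 98 °C 5 min, then ice-cooled 15 min. TAR RNA at 200 nM/strand with ethidium bromide 5 μM in 100 mM KCl, 10 mM SC, 0.5 mM EDTA, pH 6.8. Ligand added stepwise, ≤4% v/v. Excitation 545 nm, emission 580–660 nm, intensity at 610 nm normalized. IC50 from sigmoidal fit of fraction EtBr displaced vs log ligand; association constants from Scatchard analysis.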

Nucleic Acid [22] = experiment: Binding affinity to HIV1 TAR RNA bulgeless tetraloop mutant at pH 6.8 by ethidium bromide displacement assay; assay type: nucleic-acid assay, Human immunodeficiency virus 1; how it was run: as §3
Nucleic Acid [23] = experiment: Binding affinity to HIV1 TAR RNA U3 bulge mutant at pH 6.8 by ethidium bromide displacement assay; assay type: nucleic-acid assay, Human immunodeficiency virus 1; how it was run: as §3
Nucleic Acid [24] = experiment: Binding affinity to wild type HIV1 TAR RNA assessed as association constant at pH 6.8 by ethidium bromide displacement assay based Scatchard analysis method; assay type: nucleic-acid assay; conditions: Human immunodeficiency virus 1
How it was run: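 Ethidium bromide displacement: 5 μM EtBr with TAR RNA at 200 nM/strand (under 20% of EtBr bound) in 100 mM KCl, 10 mM SC, 0.5 mM EDTA, pH 6.8. Ligand added in concentrated aliquots, at most 4% v/v. Excitation 545 nm, emission 580–660 nm, intensity at 610 nm. Association constant obtained by Scatchard analysis of the titration data.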

Nucleic Acid [25] = experiment: Binding affinity to HIV1 TAR RNA bulgeless mutant assessed as association constant at pH 6.8 by ethidium bromide displacement assay based Scatchard analysis method; assay type: nucleic-acid assay; conditions: Human immunodeficiency virus 1; how it was run: as §3
Nucleic Acid [26] = experiment: Binding affinity to HIV1 TAR RNA tetraloop mutant assessed as association constant at pH 6.8 by ethidium bromide displacement assay based Scatchard analysis method; assay type: nucleic-acid assay; conditions: Human immunodeficiency virus 1; how it was run: as §3
Nucleic Acid [27] = experiment: Binding affinity to HIV1 TAR RNA bulgeless tetraloop mutant assessed as association constant at pH 6.8 by ethidium bromide displacement assay based Scatchard analysis method; assay type: nucleic-acid assay; conditions: Human immunodeficiency virus 1; how it was run: as §3
Nucleic Acid [28] = experiment: Binding affinity to HIV1 TAR RNA U3 bulge mutant at assessed as association constant at pH 6.8 by ethidium bromide displacement assay based Scatchard analysis method; assay type: nucleic-acid assay; conditions: Human immunodeficiency virus 1; how it was run: as §3
Nucleic Acid [29] = experiment: Binding affinity to wild type HIV1 TAR RNA assessed as induction of chemical shifts changes of GH1 and UH3 regions by NMR spectroscopy; assay type: nucleic-acid assay; conditions: Human immunodeficiency virus 1
How it was run: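 Imino-region 1D 1H jump-return echo spectra recorded at 298 K on an 850 MHz instrument with a cryoprobe, with increasing amounts of ligand added.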

Nucleic Acid [30] = experiment: Binding affinity to HIV1 TAR RNA tetraloop mutant assessed as induction of imino chemical shifts changes by NMR spectroscopy; assay type: nucleic-acid assay; conditions: Human immunodeficiency virus 1

How did the Activity (Nucleic Acid [1]) turn out when `NC[C@@H]1O[C@H](O[C@H]2[C@@H](O)[C@H](O[C@@H]3[C@@H](O)[C@H](N)C[C@H](N)[C@H]3O[C@H]3O[C@H](CN)[C@@H](O)[C@H](O)[C@H]3N)O[C@@H]2Cn2cc(COCc3cn(C[C@H]4O[C@@H](O[C@@H]5[C@@H](O)[C@H](N)C[C@H](N)[C@H]5O[C@H]5O[C@H](CN)[C@@H](O)[C@H](O)[C@H]5N)[C@H](O)[C@@H]4O[C@H]4O[C@@H](CN)[C@@H](O)[C@H](O)[C@H]4N)nn3)nn2)[C@H](N)[C@@H](O)[C@@H]1O` was run?
Its Activity is “Active”.

And the Activity (Nucleic Acid [2])?
The Activity was “inactive”.

What about the Activity (Nucleic Acid [3]) of the same molecule?
Its Activity is “Active”.

And the Activity (Nucleic Acid [4])?
The Activity was “Active”.

And the Activity (Nucleic Acid [5])?
Its Activity is “Active”.

And the Activity (Nucleic Acid [6])?
Its Activity is “Active”.

And the Activity (Nucleic Acid [7])?
The Activity was “Active”.

What about the Activity (Nucleic Acid [8]) of the same molecule?
The Activity was “Active”.

What about the Activity (Nucleic Acid [9]) of the same molecule?
The Activity was “Active”.

What about the Activity (Nucleic Acid [10]) of the same molecule?
The Activity was “Active”.

What about the Activity (Nucleic Acid [11]) of the same molecule?
The Activity was “inactive”.

And the Activity (Nucleic Acid [12])?
The Activity was “inactive”.

What about the Activity (Nucleic Acid [13]) of the same molecule?
The Activity was “inactive”.

And the Activity (Nucleic Acid [14])?
The Activity was “Active”.

What about the ΔTm [15] of the same molecule?
Its ΔTm is 10.2 °C.

What about the ΔTm [16] of the same molecule?
The ΔTm was 8.5 °C.

What about the ΔTm [17] of the same molecule?
The ΔTm was 6 °C.

And the ΔTm [18]?
Its ΔTm is 5 °C.

And the ΔTm [19]?
The ΔTm was > 5 °C.

And the IC50 (Nucleic Acid [20])?
The IC50 was 112 nM.

And the IC50 (Nucleic Acid [21])?
The IC50 was 156 nM.

What about the IC50 (Nucleic Acid [22]) of the same molecule?
The IC50 was 122 nM.

And the IC50 (Nucleic Acid [23])?
The IC50 was 186 nM.

And the K (Nucleic Acid [24])?
The K was 1.2 ×10⁸ /M.

What about the K (Nucleic Acid [25]) of the same molecule?
Its K is 7.5 ×10⁷ /M.

And the K (Nucleic Acid [26])?
Its K is 2.7 ×10⁷ /M.

And the K (Nucleic Acid [27])?
Its K is 2.3 ×10⁸ /M.

What about the K (Nucleic Acid [28]) of the same molecule?
The K was 1.6 ×10⁷ /M.

And the Activity (Nucleic Acid [29])?
Its Activity is “Dose-dependent effect”.

What about the Activity (Nucleic Acid [30]) of the same molecule?
The Activity was “Active”.
